Laboratory results from ChEMBL document CHEMBL3352034, “Therapeutic potential of targeting the oncogenic SHP2 phosphatase” (J Med Chem, 2014).
Blank lines part the entries; values can stand above or below the compound they belong to. Calls of active or inactive are those of the source. The rule behind the calls is not given here.

Experiments:
[1] = molecular target: T1, Tyrosine-protein phosphatase non-receptor type 11 (Homo sapiens, UniProt Q06124); assay: Inhibition of SHP2 (unknown origin) using p-nitrophenyl phosphate substrate by microplate spectrophotometry
T1 sequence (Q06124 whole entry): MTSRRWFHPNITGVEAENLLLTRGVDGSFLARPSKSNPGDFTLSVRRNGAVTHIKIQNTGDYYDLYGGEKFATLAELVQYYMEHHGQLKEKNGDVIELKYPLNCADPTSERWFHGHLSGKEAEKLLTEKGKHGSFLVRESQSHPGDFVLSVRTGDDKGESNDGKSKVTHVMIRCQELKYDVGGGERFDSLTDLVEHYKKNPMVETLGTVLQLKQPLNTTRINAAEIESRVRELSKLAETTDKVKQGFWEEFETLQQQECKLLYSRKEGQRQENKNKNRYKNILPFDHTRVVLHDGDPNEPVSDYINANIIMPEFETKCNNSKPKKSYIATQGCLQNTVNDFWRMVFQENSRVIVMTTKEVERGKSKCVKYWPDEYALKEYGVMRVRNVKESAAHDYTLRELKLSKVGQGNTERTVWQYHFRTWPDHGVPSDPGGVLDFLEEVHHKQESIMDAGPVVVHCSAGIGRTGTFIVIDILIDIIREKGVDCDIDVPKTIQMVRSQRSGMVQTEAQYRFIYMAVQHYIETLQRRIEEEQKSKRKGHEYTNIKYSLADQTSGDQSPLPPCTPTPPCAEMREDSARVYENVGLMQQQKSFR

[2] = molecular target: T2, Tyrosine-protein phosphatase non-receptor type 11 (Homo sapiens) (UniProt Q06124); assay: Inhibition of SHP2 in human NCI-H1975 cells assessed as reduction in EGF-induced Erk1/2 phosphorylation at 2 uM after 60 mins by immunoblot analysis; assay type: cell-based
T2 sequence (whole entry): T1 sequence (Q06124 whole entry)
Summary of the method: (§1)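 H1975 cells serum-starved overnight, treated with vehicle or compound for 3 h, then left unstimulated or stimulated with 5 ng/mL EGF for 60 min. Lysates resolved by SDS-PAGE and immunoblotted for paxillin pY118 and phospho-Erk1/2.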

[3] = molecular target: T2, Tyrosine-protein phosphatase non-receptor type 11 (Homo sapiens); assay: Inhibition of SHP2 dephosphorylation activity in human NCI-H1975 cells assessed as increase in paxillin (pY118) phosphorylation at 2 uM after 60 mins by immunoblot analysis; assay type: cell-based; parameters: Activity: scale not given: the % may be the effect or the level left; summary of the method: as §1
[4] = molecular target: Receptor-type tyrosine-protein phosphatase epsilon (Homo sapiens, UniProt P23469); assay: Inhibition of PTPepsilon (unknown origin)
[5] = molecular target: Receptor-type tyrosine-protein phosphatase alpha (Homo sapiens, UniProt P18433); assay: Inhibition of PTPalpha (unknown origin)
NCI-H1975 [6] = assay: Anticancer activity against human NCI-H1975 cells after 2 days by MTT assay; assay type: functional, cell-based
Summary of the method: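 H1975 NSCLC cells in RPMI-1640 with 10% FBS at 37 °C, 5% CO2. 3×10^3 cells/well, treated 2 days in RPMI-1640 with 0.5% FBS. MTT at 50 μg/mL for 3–4 h, formazan dissolved in DMSO, OD read at 540 nm. Media-only wells used for background. IC50 from dose–response.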

[7] = molecular target: T2, Tyrosine-protein phosphatase non-receptor type 11 (Homo sapiens); assay: Inhibition of SHP2 in human NCI-H1975 cells assessed as reduction in EGF-induced Erk1/2 phosphorylation after 60 mins by immunoblot analysis; assay type: cell-based; summary of the method: as §1
[8] = molecular target: T2, Tyrosine-protein phosphatase non-receptor type 11 (Homo sapiens); assay: Inhibition of SHP2 dephosphorylation activity in human NCI-H1975 cells assessed as increase in paxillin (pY118) phosphorylation after 60 mins by immunoblot analysis; assay type: cell-based; summary of the method: as §1
[9] = molecular target: T2, Tyrosine-protein phosphatase non-receptor type 11 (Homo sapiens); assay: Inhibition of SHP2 in human NCI-H1975 cells assessed as reduction in EGF-induced Erk1/2 phosphorylation after 60 mins by immunoblot analysis in presence of SHP2 siRNA; assay type: cell-based
Summary of the method: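 H1975 cells transfected with SHP2 or scrambled siRNA using Lipofectamine 2000 for 6 h, then recovered in RPMI1640 with 10% FBS. Serum-starved overnight, treated with compound for 3 h, stimulated with 5 ng/mL EGF for 60 min. Phospho-Erk1/2 measured by immunoblot.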

NCI-H1975 [10] = assay: Effect on PMA-induced Erk1/2 phosphorylation in human NCI-H1975 cells at 0.5 to 2 uM after 30 mins by immunoblot analysis; assay type: functional, cell-based
SK-BR-3 = assay: Anticancer activity against human SKBR3 cells assessed as growth inhibition at 3 uM measured within 24 hrs by matrigel assay; assay type: functional, cell-based
Summary of the method: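 About 300000 SKBR3 cells seeded into 150 μL growth factor reduced Matrigel. Three dishes per condition received medium containing DMSO vehicle or compound. Colonies imaged every 24 h under a stereo microscope. Cross-sectional area of individual colonies measured from the images.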

[11] = molecular target: T2, Tyrosine-protein phosphatase non-receptor type 11 (Homo sapiens); assay: Inhibition of SHP2 in human SKBR3 cells assessed as inhibition of total Erk1/2 phosphorylation level at 1 to 10 uM measured after 4 days by matrigel assay; assay type: cell-based; details: SK-BR-3
Summary of the method: (§2)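 SKBR3 cells grown in Matrigel with vehicle or compound (1 to 10 μM), three dishes per condition. After 4 days cells recovered from Matrigel and lysed in PLC buffer with protease inhibitors. Total and phospho Erk1/2 and Akt detected by SDS-PAGE immunoblot.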

[12] = molecular target: T2, Tyrosine-protein phosphatase non-receptor type 11 (Homo sapiens); assay: Inhibition of SHP2 in human SKBR3 cells assessed as inhibition of total Akt phosphorylation level at 1 to 10 uM measured after 4 days by matrigel assay; assay type: cell-based; details: SK-BR-3; summary of the method: as §2
Mus musculus [13] = species: Mus musculus; assay: Anticancer activity against mouse 32D cells bearing wild-type KIT assessed as ligand dependent growth inhibition at 1 to 5 uM measured after 6 hrs; assay type: functional, cell-based
Summary of the method: (§3)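 32D myeloid cells retrovirally transduced with WT KIT or KITD814V and sorted on EGFP. Starved 6–8 h in IMDM/0.2% BSA without serum or growth factors. Plated at 5×10^4 cells in triplicate in IMDM/10% FBS, with 10 ng/mL IL-3 for WT KIT and no growth factors for KITD814V, ± inhibitor. Cultured 48 h, pulsed 6 h with 1.0 μCi [3H]thymidine, CPM counted. Four independent experiments.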

Mus musculus [14] = species: Mus musculus; assay: Anticancer activity against mouse 32D cells bearing KITD814V mutant assessed as ligand dependent growth inhibition at 5 uM measured after 6 hrs; assay type: functional, cell-based; details: in the assay text read “ligand independent” for “ligand dependent”; summary of the method: as §3
Mus musculus [15] = species: Mus musculus; assay: Anticancer activity against mouse 32D cells bearing KITD814V mutant assessed as ligand dependent growth inhibition at 1 uM measured after 6 hrs; assay type: functional, cell-based; details: in the assay text read “ligand independent” for “ligand dependent”; summary of the method: as §3
Bone marrow cell [16] = assay: Reduction in growth of C57BL/6 mouse Bone marrow cell bearing KITD814V mutant at 1 uM after 6 hrs; assay type: functional, cell-based
Bone marrow cell [17] = assay: Reduction in growth of C57BL/6 mouse Bone marrow cell bearing KITD814V mutant at 5 uM after 6 hrs; assay type: functional, cell-based
[18] = molecular target: Mast/stem cell growth factor receptor Kit (Homo sapiens) (UniProt P10721); assay: Effect on wild type KIT (unknown origin) expressed in serum starved mouse 32D cells assessed as effect on Erk1/2 activation at 1 to 5 uM measured after 2 hrs by immunoblot analysis; assay type: cell-based
Summary of the method: (§4)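 Sorted 32D cells expressing WT KIT or KITD814V, starved of serum and growth factors for 6 h. Treated with compound for 2 h, then lysed in NP-40 buffer with phosphatase and protease inhibitors. Equal protein amounts immunoblotted for phospho and total Akt and Erk1/2, ECL detection. Two independent experiments.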

[19] = molecular target: Mast/stem cell growth factor receptor Kit (Homo sapiens) (UniProt P10721); assay: Inhibition of KIT D814V mutant (unknown origin) expressed in serum starved mouse 32D cells assessed as inhibition of total Erk1/2 activation at 1 to 5 uM measured after 2 hrs by immunoblot analysis; assay type: cell-based; summary of the method: as §4
[20] = molecular target: Mast/stem cell growth factor receptor Kit (Homo sapiens) (UniProt P10721); assay: Effect on wild type KIT (unknown origin) expressed in serum starved mouse 32D cells assessed as effect on Akt activation at 1 to 5 uM measured after 2 hrs by immunoblot analysis; assay type: cell-based; summary of the method: as §4
[21] = molecular target: Mast/stem cell growth factor receptor Kit (Homo sapiens) (UniProt P10721); assay: Inhibition of KIT D814V mutant (unknown origin) expressed in serum starved mouse 32D cells assessed as inhibition of Akt activation at 1 to 5 uM measured after 2 hrs by immunoblot analysis; assay type: cell-based; summary of the method: as §4

Chain of Mast/stem cell growth factor receptor Kit (Homo sapiens) (P10721 whole entry): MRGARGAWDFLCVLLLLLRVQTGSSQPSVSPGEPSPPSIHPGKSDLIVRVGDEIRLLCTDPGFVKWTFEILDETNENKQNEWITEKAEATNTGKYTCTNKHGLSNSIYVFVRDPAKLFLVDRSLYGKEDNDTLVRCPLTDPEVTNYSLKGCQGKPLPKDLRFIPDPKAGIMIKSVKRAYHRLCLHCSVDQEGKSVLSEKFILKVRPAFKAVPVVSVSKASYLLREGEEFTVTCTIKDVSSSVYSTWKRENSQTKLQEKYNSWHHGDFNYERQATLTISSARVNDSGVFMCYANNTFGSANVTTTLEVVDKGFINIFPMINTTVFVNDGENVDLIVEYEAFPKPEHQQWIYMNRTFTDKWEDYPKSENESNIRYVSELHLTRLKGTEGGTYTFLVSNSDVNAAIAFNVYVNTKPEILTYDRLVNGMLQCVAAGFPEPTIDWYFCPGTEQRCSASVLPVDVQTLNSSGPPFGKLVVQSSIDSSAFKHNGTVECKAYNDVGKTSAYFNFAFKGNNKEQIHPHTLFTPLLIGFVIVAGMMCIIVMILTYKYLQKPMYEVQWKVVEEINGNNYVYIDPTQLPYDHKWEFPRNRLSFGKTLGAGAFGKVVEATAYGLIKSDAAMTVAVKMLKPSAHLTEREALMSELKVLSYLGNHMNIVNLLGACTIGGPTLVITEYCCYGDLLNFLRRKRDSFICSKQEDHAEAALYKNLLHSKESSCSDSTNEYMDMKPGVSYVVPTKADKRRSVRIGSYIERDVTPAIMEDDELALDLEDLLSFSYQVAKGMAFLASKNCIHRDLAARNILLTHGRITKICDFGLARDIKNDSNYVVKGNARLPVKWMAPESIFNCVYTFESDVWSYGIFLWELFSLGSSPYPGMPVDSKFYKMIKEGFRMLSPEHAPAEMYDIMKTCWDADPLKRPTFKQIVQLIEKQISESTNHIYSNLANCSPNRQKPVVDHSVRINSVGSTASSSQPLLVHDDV
Chain of Receptor-type tyrosine-protein phosphatase alpha (P18433 whole entry): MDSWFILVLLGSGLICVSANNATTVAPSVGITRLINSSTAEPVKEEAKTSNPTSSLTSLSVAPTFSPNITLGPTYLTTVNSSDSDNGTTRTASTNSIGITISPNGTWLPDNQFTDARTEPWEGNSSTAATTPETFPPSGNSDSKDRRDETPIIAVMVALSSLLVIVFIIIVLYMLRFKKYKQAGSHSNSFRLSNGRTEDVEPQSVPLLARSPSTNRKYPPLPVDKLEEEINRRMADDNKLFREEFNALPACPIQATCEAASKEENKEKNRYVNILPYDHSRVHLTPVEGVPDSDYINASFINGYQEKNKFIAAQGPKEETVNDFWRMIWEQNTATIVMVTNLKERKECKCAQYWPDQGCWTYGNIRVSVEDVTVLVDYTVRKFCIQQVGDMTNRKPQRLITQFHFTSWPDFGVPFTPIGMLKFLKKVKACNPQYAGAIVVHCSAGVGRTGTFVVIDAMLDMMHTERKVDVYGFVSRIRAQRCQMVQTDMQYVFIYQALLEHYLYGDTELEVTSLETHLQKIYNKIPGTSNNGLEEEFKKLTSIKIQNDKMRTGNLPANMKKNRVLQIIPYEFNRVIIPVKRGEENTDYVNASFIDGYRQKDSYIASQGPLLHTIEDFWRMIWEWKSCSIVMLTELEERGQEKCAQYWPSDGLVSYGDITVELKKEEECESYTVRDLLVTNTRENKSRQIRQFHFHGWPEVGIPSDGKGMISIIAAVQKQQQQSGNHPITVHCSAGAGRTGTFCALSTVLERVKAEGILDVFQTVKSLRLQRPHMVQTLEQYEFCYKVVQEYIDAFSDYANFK
Chain of Receptor-type tyrosine-protein phosphatase epsilon (P23469 whole entry): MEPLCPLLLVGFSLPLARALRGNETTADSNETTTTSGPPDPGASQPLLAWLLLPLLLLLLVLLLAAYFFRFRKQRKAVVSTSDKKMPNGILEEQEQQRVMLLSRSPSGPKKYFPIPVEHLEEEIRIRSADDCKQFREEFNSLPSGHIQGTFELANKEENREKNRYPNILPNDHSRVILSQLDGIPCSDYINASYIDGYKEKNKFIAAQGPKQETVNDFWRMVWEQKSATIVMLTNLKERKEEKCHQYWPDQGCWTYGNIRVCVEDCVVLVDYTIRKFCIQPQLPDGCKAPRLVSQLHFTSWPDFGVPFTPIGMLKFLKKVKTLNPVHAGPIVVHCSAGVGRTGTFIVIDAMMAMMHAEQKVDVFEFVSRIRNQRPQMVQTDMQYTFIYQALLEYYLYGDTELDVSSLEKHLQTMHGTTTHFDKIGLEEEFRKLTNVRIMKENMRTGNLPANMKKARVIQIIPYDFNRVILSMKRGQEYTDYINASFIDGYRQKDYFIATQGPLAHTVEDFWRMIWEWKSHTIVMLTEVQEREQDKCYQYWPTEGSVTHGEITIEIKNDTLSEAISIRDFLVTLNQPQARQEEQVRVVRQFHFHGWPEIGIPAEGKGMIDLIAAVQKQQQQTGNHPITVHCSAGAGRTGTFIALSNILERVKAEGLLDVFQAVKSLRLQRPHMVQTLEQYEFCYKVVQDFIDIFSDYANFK

IC50 [1]: > 20 µM
Compound: CCCN(CC1CC1)C(=O)CCC(=O)Nc1cccc(-c2c(I)c3cc(C(=O)O)c(O)cc3n2C)c1

inhibition [2]: inactive
inhibition [3]: inactive
Compound: Cn1c(-c2cccc(NC(=O)C(=O)O)c2)c(I)c2cc(C(=O)O)c(O)cc21

IC50 [4]: > 20 µM
IC50 [5]: > 100 µM
IC50 (NCI-H1975 [6]; NCI-H1975, 48 h): 0.17 µM
inhibition [7]: Dose-dependent effect
inhibition [8]: Dose-dependent effect
inhibition [2]: 40%
Activity [3]: 30%
inhibition [9]: inactive
inhibition [11]: Active
inhibition [12]: Active
inhibition [18]: inactive
inhibition [19]: Dose-dependent effect
inhibition [20]: inactive
inhibition [21]: Dose-dependent effect
Compound: Cn1c(-c2cccc(NC(=O)C(=O)Nc3ccc(-c4ccsc4)cc3)c2)c(I)c2cc(C(=O)O)c(O)cc21
inhibition (NCI-H1975 [6]): Dose-dependent effect
Activity (NCI-H1975 [10]): inactive
inhibition (SK-BR-3): Active
inhibition (Mus musculus [13]): inactive
inhibition (Mus musculus [14]): Active
inhibition (Mus musculus [15]): Active
inhibition (Bone marrow cell [16]): Active
inhibition (Bone marrow cell [17]): Active

Compound: Cn1c(-c2ccccc2)c(-c2cn(CCC(=O)Nc3ccc(-c4ccccc4)cc3)nn2)c2cc(C(=O)O)c(O)cc21
inhibition (Mus musculus [13]): inactive
inhibition (Mus musculus [14]): Active
